proCasp3 act: activates human procaspase-3; P42574; recombinant procaspase-3 D3A, Ac-DEVD-pNA absorbance 405 nm; activation, % at 8.5 µM; hit rate 0.11% among 330,000; AID 463141;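 active = activation above the mean of all tested compounds plus 3 SD, cut at about 21% in these data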;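 note: 0% = DMSO alone and 100% = DMSO wells spiked with extra 5 µM PC-3 D3A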
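Assay system – Procaspase-3 D3A mutant, all three cleavage aspartates alanine · Controls – DMSO-only low control, 5 µM PC-3 D3A high control · Schedule – 1 h compound preincubation, 2 h substrate hydrolysis at 25 °C · Signal – 405 nm absorbance of p-nitroaniline, reads at 0 and 120 min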
p-CIP stab down: p/CIP protein destabilization; decrease of EGFP signal, % at 10 µM; Q05BA5; AID 1984; F442A p/CIP-EGFP cells, EGFP fluorescence, 16 h; hit rate 0.01% among 290,000;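 active = EGFP signal decrease of at least 30% at 10 µM or well 3 SD below plate mean, unless failing retest; inactive = the rest, including hits failing retest or dose response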
Target sequence (Q05BA5 1-1403): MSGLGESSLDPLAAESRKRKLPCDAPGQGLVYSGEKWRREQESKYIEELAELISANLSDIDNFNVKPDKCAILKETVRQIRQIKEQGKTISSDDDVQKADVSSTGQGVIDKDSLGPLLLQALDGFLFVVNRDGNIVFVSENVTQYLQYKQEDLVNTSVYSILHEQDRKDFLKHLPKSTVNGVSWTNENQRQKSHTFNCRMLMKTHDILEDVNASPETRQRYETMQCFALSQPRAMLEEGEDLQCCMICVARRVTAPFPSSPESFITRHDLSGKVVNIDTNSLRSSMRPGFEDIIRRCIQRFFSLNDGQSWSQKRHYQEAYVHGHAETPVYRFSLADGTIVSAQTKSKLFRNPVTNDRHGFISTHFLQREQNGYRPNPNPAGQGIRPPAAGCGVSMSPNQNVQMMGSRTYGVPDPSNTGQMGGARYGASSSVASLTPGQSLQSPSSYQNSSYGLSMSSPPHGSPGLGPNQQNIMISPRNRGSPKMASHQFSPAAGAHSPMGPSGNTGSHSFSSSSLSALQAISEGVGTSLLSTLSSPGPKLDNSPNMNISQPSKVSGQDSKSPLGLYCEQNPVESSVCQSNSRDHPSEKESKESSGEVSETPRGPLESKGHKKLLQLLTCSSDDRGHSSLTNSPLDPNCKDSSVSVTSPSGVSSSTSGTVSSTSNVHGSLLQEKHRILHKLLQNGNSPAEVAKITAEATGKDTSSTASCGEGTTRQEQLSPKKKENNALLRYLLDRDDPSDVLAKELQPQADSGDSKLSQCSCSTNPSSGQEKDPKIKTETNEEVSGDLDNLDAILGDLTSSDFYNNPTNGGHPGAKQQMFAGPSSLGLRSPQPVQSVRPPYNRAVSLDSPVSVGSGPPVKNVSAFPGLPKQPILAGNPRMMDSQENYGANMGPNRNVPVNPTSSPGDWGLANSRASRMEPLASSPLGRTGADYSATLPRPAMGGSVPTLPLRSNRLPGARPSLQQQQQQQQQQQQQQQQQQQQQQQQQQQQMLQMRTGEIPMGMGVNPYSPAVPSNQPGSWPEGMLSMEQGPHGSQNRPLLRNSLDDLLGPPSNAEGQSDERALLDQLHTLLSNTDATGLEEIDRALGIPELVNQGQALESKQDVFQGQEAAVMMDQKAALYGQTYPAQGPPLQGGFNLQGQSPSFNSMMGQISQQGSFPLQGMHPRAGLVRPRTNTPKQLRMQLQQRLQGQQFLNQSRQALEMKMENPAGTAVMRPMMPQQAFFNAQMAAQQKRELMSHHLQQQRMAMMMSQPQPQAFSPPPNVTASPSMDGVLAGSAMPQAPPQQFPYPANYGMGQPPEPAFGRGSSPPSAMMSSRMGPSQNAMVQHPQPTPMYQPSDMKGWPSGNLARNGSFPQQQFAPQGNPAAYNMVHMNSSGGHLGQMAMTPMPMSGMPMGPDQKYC
proCasp7 act: activates human procaspase-7, counter-screen for procaspase-3 activators; recombinant procaspase-7, Ac-DEVD-pNA absorbance 405 nm; D23A/D198A/D206A triple mutant, cannot self-cleave; scale: DMSO 0, 5 µM enzyme 100; activation, % at 8.5 µM; hit rate 0.093% among 330,000;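 active = percent activation above the screen-wide mean plus 3 SD, cut at about 25% in these data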
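Detection: p-Nitroaniline absorbance at 405 nm, read at 0 and 120 min; system: Uncleavable procaspase-7 mutant enzyme; evaluation: % activation from two-timepoint absorbance difference, scaled to controls; times: 1 h enzyme–compound preincubation and 2 h substrate reaction, both 25 °C; buffer or medium: Zinc-free HEPES pH 7.4 with 300 mM NaCl, 0.01% Triton X-100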
FXN GAA850 act: increases GAA850 frataxin promoter reporter activity; HEK293 lucGAA850 FXN promoter luciferase reporter, 24 h; percent of 10 µM SAHA response; activation, % at 6 µM; hit rate 0.56% among 360,000; AID 540364;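 active = activation above the average of all compounds screened plus 3 SD, cutoff fixed separately per campaign, cut at about 7.5% in these data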;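 note: 0% = DMSO wells and 100% = 10 µM SAHA wells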
Rce1 inhib: blocks yeast Ras-converting enzyme | Q03530 | yeast membranes, quenched prenylated peptide cleavage fluorescence | calls only | hit rate 0.27% among 290,000 | AID 2563;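 active = fall in fluorescence gain of 50% or more versus controls, with final raw signal at or below 3038400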;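 note: plate controls were neutral control wells for no effect and wells lacking membranes for full effect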
Hep lipid drop: modulators of hepatic lipid droplet formation | AML12 mouse hepatocytes, oleate lipid droplets, BODIPY imaging | inhibition, % at 6.5 µM | hit rate 0.4% among 240,000;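 active = lipid droplet intensity inhibited by at least 50%, with more than 500 cells counted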
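Assay system: AML12 mouse liver cells | Compound dosing: One dose, 6.5 µM compound | Read-out basis: Droplet intensity reduction, % inhibition | Measured by: Fluorescence imaging, 20x objective, two fields per well | Schedule: Overnight treatment with compound plus oleate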
Lipid drop inh: hepatic lipid droplet formation inhibition, confirmed | shares compounds with Hep lipid drop | AML12 mouse hepatocytes, BODIPY lipid droplet imaging; droplets induced with 100 µM oleic acid | inhibition, % at 5.2 µM | hit rate 65% among 870 | AID 463183;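 active = inhibition of lipid droplet metric at least 50%, with more than 300 cells in each of four replicates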;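 note: plate controls were DMSO with oleic acid for no effect and 5 µM Triacsin-C for full effect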
AML12 cytotox: AML12 hepatocyte cytotoxicity (counter-screen). AID 463200. AML12 mouse hepatocytes, DAPI nuclear morphology cytotoxicity imaging; stronger effect = higher value; cells fed 100 µM oleate overnight. z-score at 5 µM. shares compounds with Hep lipid drop. hit rate 3% among 870; in the data active = z-score above about 6.3;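 note: compound exposure lasted overnight at 37 °C before fixation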
AML12 tox conf: AML12 hepatocyte cytotoxicity, confirmed; AML12 mouse hepatocyte viability, ATP luminescence; cells loaded with 100 µM oleic acid; cytotoxicity, % at 50 µM; shares compounds with Hep lipid drop; 530 tested, under 10 active;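 active = cytotoxicity above 50% in each of four replicates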;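 note: compound exposure lasted overnight at 37 °C before the ATP read; 0% = DMSO-treated cells and 100% = wells with no cells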
An asterisk follows results filed as active; i = inactive; nt = no result shown. This is a sample that favours compounds with a hit; in the whole collection about 1.2% have one here.

SMILES | proCasp3 act | p-CIP stab down | proCasp7 act | FXN GAA850 act | Rce1 inhib | Hep lipid drop | Lipid drop inh | AML12 cytotox | AML12 tox conf
CN1CCCC(C)(C(=O)Nc2cccc(Oc3ccccc3)c2)C1 (centres undefined) | nt | nt | nt | 1.1 | nt | nt | nt | nt | nt
COc1ccc(N2C(=O)N3[C@H](c4ccc(Br)cc4)[C@@H]4C(=O)N(C(C)(C)C)C(=O)[C@@H]4[C@]3(Cc3ccccc3)C2=O)cc1 | -6.1 | 9.0 | -7.7 | -0.8 | i | 17.3 | nt | nt | nt
CCOc1ccc(CCNC(=O)CSc2cc(=O)n(C)c3cc(Cl)ccc23)cc1OCC | 2.6 | -10.9 | -2.6 | -2.1 | i | 77.9* | 77.8* | -0.282 | -1.3
CCOc1ccc2c(c1)-c1c(ssc1=S)C(C)(C)N2C | -13.4 | 0.0 | -8.2 | 1.4 | i | 56.8* | 102.1* | 0.0444 | 13.5
CCOc1ccc(C(=O)OCC(=O)Nc2ccc(SC(F)F)cc2)cc1OCC | -3.9 | -7.5 | 6.7 | 1.4 | i | 50.6* | 71.9* | -0.598 | nt
CCNC(=O)C1CCCN(C(=O)c2ccc3c(c2)CCO3)CC1 (centres undefined) | nt | nt | nt | 1.7 | nt | nt | nt | nt | nt
COc1ccccc1NC(=O)c1cc(N)cc(C(=O)Nc2ccccc2OC)c1 | 5.1 | nt | 3.5 | 1.4 | i | nt | nt | nt | nt
CCOc1ccc(CCNC(=O)Cn2ncn3nc(-c4ccc(OC)cc4)cc3c2=O)cc1OCC | 8.9 | 4.0 | -1.7 | 0.9 | i | 85.0* | 101.2* | 0.454 | 3.8
COc1cccc(-c2nc(NCc3ccccc3)c3ccccc3n2)c1O | 1.8 | 2.6 | 12.9 | 4.7 | i | 69.3* | 54.7* | -0.683 | -5.0
COc1nccnc1NS(=O)(=O)c1ccc(NCc2cc(Br)ccc2O)cc1 | 4.0 | 3.5 | 0.6 | 1.3 | i | 63.7* | 15.0 | -0.00134 | nt
O=C1C(=Cc2ccccc2O)SC(=S)N1CCCN1CCOCC1 | nt | nt | nt | -0.2 | nt | nt | nt | nt | nt
O=C(Nc1ccccc1)C1=C[C@@H](C2CCCCC2)C[C@@H](OCc2ccc(CO)cc2)O1 | 2.3 | -8.0 | -0.8 | -4.4 | i | 53.4* | 64.8* | -0.343 | 8.2
Cc1cc(Cl)ccc1OCCCC(=O)N1CCOCC1 | -4.3 | -5.0 | 7.6 | -0.5 | i | nt | nt | nt | nt
CCOC(=O)c1cc(-c2ccc(C)cc2)nc2nc(SC)[nH]c(=O)c12 | -0.3 | 7.1 | 8.1 | 5.4 | i | 104.3* | 107.2* | -0.176 | nt
N/C(=N\N=C\c1ccc(O)cc1)c1nonc1N | -9.9 | 9.9 | -1.2 | 2.1 | i | 3.3 | nt | nt | nt
COc1ccc(N=C2C(=Nc3ccc(OC)cc3)N(c3ccc(OC)cc3)C(=S)N2C(=O)c2ccc(OC)cc2)cc1 | 1.2 | -31.0 | 0.2 | -0.3 | i | 86.7* | 113.1* | -0.618 | 8.3
CCC(C)NCCOc1ccc(C(C)(C)c2ccccc2)cc1 (centres undefined) | 1.7 | -26.1 | -4.5 | 0.2 | i | 51.2* | 28.2 | -0.497 | nt
COc1ccc(N=C2C(=Nc3ccc(OC)cc3)N(c3ccc(N(C)C)cc3)C(=S)N2c2ccc(OC)cc2)cc1 | 3.5 | 0.7 | -10.1 | 3.6 | i | 65.3* | 15.2 | 1.84 | nt
CCOC(=O)c1ccc(NC(=O)CSc2nc3c(c(=O)n2CC)SC(C)C3)cc1 (centres undefined) | 0.9 | -9.0 | 13.9 | -0.9 | i | 51.9* | 78.9* | -0.85 | 11.9
CN(C)Cc1ccc(O)c(CCc2ccccc2)n1 | 4.8 | -8.1 | -1.8 | 0.8 | i | 51.6* | -1.7 | 0.215 | nt
CCc1nnc(NS(=O)(=O)c2ccc(NCc3cc(Br)ccc3O)cc2)s1 | -5.2 | -2.8 | -8.0 | 4.4 | i | -5.0 | nt | nt | nt
CN(CC(=O)Nc1ccc(F)c(F)c1F)C(=O)CN1C(=O)C2CCCCC2C1=O (centres undefined) | 7.8 | -14.8 | 9.7 | 0.6 | i | 4.0 | nt | nt | nt
CCN(CC(=O)Nc1ccc(NC(C)=O)cc1)C(=O)CCCc1nc2ccccc2s1 | -3.1 | nt | -6.1 | -1.7 | nt | nt | nt | nt | nt
CCOc1ccc(CCNC(=O)CCNS(=O)(=O)c2ccc(Br)cc2)cc1OCC | 0.1 | -10.3 | -6.3 | -1.3 | i | 75.4* | 98.2* | -0.356 | 15.5
CC1=C(C(=O)OCC2CCCO2)C(c2ccc(Cl)c(Cl)c2)NC(=O)N1 (centres undefined) | 2.5 | 3.0 | -4.4 | 3.0 | i | 57.1* | 35.2 | -0.645 | nt
SMILES | proCasp3 act | p-CIP stab down | proCasp7 act | FXN GAA850 act | Rce1 inhib | Hep lipid drop | Lipid drop inh | AML12 cytotox | AML12 tox conf
Cc1ccc(C(=O)NNC(=O)CCCCC(=O)NNC(=O)c2ccc(C)cc2)cc1 | -6.3 | 1.7 | -8.6 | -0.6 | i | -2.5 | nt | nt | nt
Clc1ccc(-c2ccc(-c3nn4c(-c5ccco5)nnc4s3)o2)cc1 | -3.6 | nt | -15.6 | 1.1 | i | nt | nt | nt | nt
O=C(O)Cc1coc2ccc3ccccc3c12 | 9.3 | 4.3 | 4.3 | 2.0 | i | 25.4 | nt | nt | nt
COc1ccc(N=Nc2nc(-c3ccccc3)c(-c3ccccc3)[nH]2)cc1 | 14.0 | -5.3 | 9.2 | 0.1 | i | 99.8* | 107.9* | 1.01 | -10.1
N#Cc1c(-c2ccncc2)c2c([nH]c1=O)-c1ccccc1OC2 | -7.8 | -4.0 | -0.6 | nt | i | 3.3 | nt | nt | nt
COc1ccc(C)c2sc(N3CCCC3)nc12 | -0.2 | -0.8 | -2.4 | -0.7 | i | nt | nt | nt | nt
CC1(OC(=O)CCc2ccccc2)C(=O)C=C2C=C(c3ccc(C#N)cc3)N(CCc3c[nH]c4ccccc34)C=C2C1=O (centres undefined) | 0.4 | -6.0 | 3.2 | -0.3 | i | 59.7* | 44.2 | 0.537 | nt
CCOc1ccc(CCNC(=O)c2cc3sccc3n2CC)cc1OCC | -1.6 | -26.8 | -1.3 | -1.6 | i | 91.9* | 108.5* | -0.0532 | 8.4
Cc1cc(-n2cnnn2)cc(C)c1S(=O)(=O)NCCOc1ccccc1 | 4.5 | -5.5 | 7.4 | 0.0 | i | 61.2* | -0.8 | -0.314 | nt
CCCCN(C(=O)C1CCCC1)c1c(N)n(CCC)c(=O)[nH]c1=O | nt | nt | nt | 0.3 | nt | nt | nt | nt | nt
CCC/C=C/c1ccc(CN2C(CC(C)C)C(=O)N(Cc3cn(Cc4ccco4)nn3)CCS2(=O)=O)cc1 (centres undefined) | nt | nt | nt | 0.5 | nt | nt | nt | nt | nt
CCOc1ccc(CCNC(=O)COC(=O)c2cc(OC)c(OC)c(OC)c2)cc1OCC | -1.0 | -11.3 | 4.1 | nt | i | 75.0* | 108.7* | -0.531 | 11.3
